Measurements published in ChEMBL document CHEMBL1932977, “Synthesis of pyrazolo[3,4-b]pyridines under microwave irradiation in multi-component reactions and their antitumor and antimicrobial activities - Part 1” (Eur J Med Chem, 2012).
Converted amounts (≈) assume the structure as drawn. The source made the active and inactive calls. The calls are words filed in the database; no cut-off is given here.

Key:
HepG2 = assay: Cytotoxicity against human HepG2 by sulforhodamie B colorimetric assay; format: functional, cell-based
In short: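 HEPG2 human liver cancer cells, compound-treated against untreated control. Read by SRB: TCA-fixed cultures stained 30 min with 0.4% w/v SRB in 1% acetic acid, bound dye extracted with 10 mM Tris, optical density read on a plate reader. Surviving fraction as percent growth. IC50 estimated by probit regression.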

Penicillium expansum = assay: Antifungal activity against Penicillium expansum at 10 mg/ml after 24 hrs by cut-plug method; format: functional
In short: (§1)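 Cut-plug agar diffusion. Bacteria grown on nutrient agar and fungi on Sabouraud agar slopes, strains from a university culture collection. Plates seeded with 1 ml of diluted inoculum (10⁷ CFU/ml) spread after solidification. Wells cut and filled with compound in DMSO at 10 mg/ml. Plates incubated at 30 °C for 24 h, then inhibition-zone diameters (mm) measured.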

Escherichia coli = assay: Antibacterial activity against Escherichia coli at 10 mg/ml after 24 hrs by cut-plug method; format: functional; in short: as §1
Enterobacter cloacae = assay: Antibacterial activity against Enterobacter cloacae at 10 mg/ml after 24 hrs by cut-plug method; format: functional; in short: as §1
Bacillus = assay: Antibacterial activity against Bacillus at 10 mg/ml after 24 hrs by cut-plug method; format: functional; in short: as §1
Fusarium oxysporum = assay: Antifungal activity against Fusarium oxysporum at 10 mg/ml after 24 hrs by cut-plug method; format: functional; in short: as §1
Serratia = assay: Antibacterial activity against Serratia at 10 mg/ml after 24 hrs by cut-plug method; format: functional; in short: as §1
[1] = Homo sapiens, HepG2, read-out: IC50

Compound | IC50 (HepG2; [1]) | diameter of the inhibition zone (DIZ) (Penicillium expansum) | diameter of the inhibition zone (DIZ) (Escherichia coli) | diameter of the inhibition zone (DIZ) (Enterobacter cloacae) | diameter of the inhibition zone (DIZ) (Bacillus) | diameter of the inhibition zone (DIZ) (Fusarium oxysporum) | diameter of the inhibition zone (DIZ) (Serratia) | IC50 (HepG2; hepg2)
COc1cccc2c1C(=O)c1c(O)c3c(c(O)c1C2=O)C[C@@](O)(C(=O)CO)C[C@@H]3O[C@H]1C[C@H](N)[C@H](O)[C@H](C)O1 [DOXORUBICIN] | 3.73 µg/mL (≈ 6.86 µM) | – | – | – | – | – | – | –
O=C(O)c1cc(-c2ccc(O)cc2)c2c(-c3cccnc3)nn(-c3ccccc3)c2n1 | – | inactive | inactive | inactive | inactive | – | – | –
COc1ccc(-c2c(C#N)c(-c3ccc(C)cc3)nc3c2c(-c2cccnc2)nn3-c2ccccc2)cc1 | 4.34 µg/mL (≈ 8.79 µM) | inactive | – | inactive | inactive | inactive | – | –
O=C(O)c1cc(-c2ccccc2)c2c(-c3cccnc3)nn(-c3ccccc3)c2n1 | – | inactive | inactive | inactive | inactive | inactive | – | –
COc1ccc(-c2c(C#N)c(-c3ccccc3)nc3c2c(-c2cccnc2)nn3-c2ccccc2)cc1 | – | inactive | inactive | inactive | inactive | inactive | inactive | Not Active
COc1ccc(-c2c(C#N)c(-c3ccc([N+](=O)[O-])cc3)nc3c2c(-c2cccnc2)nn3-c2ccccc2)cc1 | 13.5 µg/mL (≈ 25.7 µM) | – | – | inactive | inactive | inactive | inactive | –
COc1ccc(-c2c(C#N)c(-c3cccnc3)nc3c2c(-c2cccnc2)nn3-c2ccccc2)cc1 | 3.73 µg/mL (≈ 7.76 µM) | inactive | inactive | inactive | – | inactive | inactive | –
COc1ccc(-c2c(C#N)c(-c3ccc(Cl)cc3)nc3c2c(-c2cccnc2)nn3-c2ccccc2)cc1 | 4 µg/mL (≈ 7.78 µM) | inactive | inactive | inactive | inactive | inactive | inactive | –
CCN(CC)c1ccc(-c2cc(C(=O)O)nc3c2c(-c2cccnc2)nn3-c2ccccc2)cc1 | – | inactive | inactive | inactive | inactive | – | inactive | –
CN(C)c1ccc(-c2cc(C(=O)O)nc3c2c(-c2cccnc2)nn3-c2ccccc2)cc1 | – | inactive | inactive | – | inactive | – | – | –
COc1ccc(-c2c(C#N)c(-c3ccc(F)cc3)nc3c2c(-c2cccnc2)nn3-c2ccccc2)cc1 | 3.43 µg/mL (≈ 6.89 µM) | inactive | inactive | inactive | inactive | inactive | – | –
O=C(O)c1cc(-c2ccc(Br)cc2)c2c(-c3cccnc3)nn(-c3ccccc3)c2n1 | – | inactive | inactive | inactive | inactive | inactive | – | –
COc1ccc(-c2cc(C(=O)O)nc3c2c(-c2cccnc2)nn3-c2ccccc2)cc1 | – | inactive | – | – | – | – | – | –
